From ChEMBL document CHEMBL3351997, “Synthesis of novel tylophorine derivatives and evaluation of their anti-inflammatory activity” (ACS Med Chem Lett, 2014)

What was measured:
T-cell [1] = experiment: Induction of Foxp3 expression in B6 Foxp3-GFP mouse CD4-positive T cells assessed as increase in iTregs at 1 uM after 3 days by flow cytometry; format: functional
Method in brief: (§1)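 Naive CD4+ T cells were sorted from B6 Foxp3-GFP reporter mice and cultured with compound plus TGF-β (5 ng/mL) for 3 days. Harvested cells were read by flow cytometry as the percentage of GFP+ (Foxp3+) iTregs. Values are mean ± SD of at least three independent experiments, each run in duplicate.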

RAW264.7 [2] = experiment: Antiinflammatory activity against mouse RAW264.7 cells assessed as inhibition of LPS-induced TNFalpha production after 6 hrs by ELISA; format: functional, cell-based; settings: RAW264.7, 6 h
RAW264.7 [3] = experiment: Cytotoxicity against mouse RAW264.7 cells after 48 hrs by MTT assay; format: cell-based; settings: RAW264.7, 48 h
Method in brief: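 Raw 264.7 murine macrophages were cultured with a range of compound concentrations for 48 h, with vehicle-treated cells as control. The 50% cytotoxic concentration (CC50) was determined, with values representative of three experiments.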

[4] = Antiinflammatory activity against BALB/c mouse splenocytes assessed as inhibition of LPS-induced TNFalpha production after 4 hrs by ELISA; format: functional, cell-based; settings: Splenocyte
Method in brief: (§2)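 Splenocytes from BALB/c mice were cultured with LPS (100 ng/mL) plus compound for 4 h or 24 h. TNF-α in the supernatants was measured by ELISA. Values are mean ± SD of at least three independent experiments, each run in duplicate.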

[5] = Antiinflammatory activity against BALB/c mouse splenocytes assessed as inhibition of LPS-induced TNFalpha production after 24 hrs by ELISA; format: functional, cell-based; settings: Splenocyte; method in brief: as §2
T-cell [6] = experiment: Inhibition of Foxp3 expression in B6 Foxp3-GFP mouse CD4-positive T cells assessed as iTregs at 100 nM after 3 days by flow cytometry; format: functional; settings: for inhibition at 0.1 µM: Mus musculus, T-cell, 72 h; method in brief: as §1
T-cell [7] = experiment: Induction of Foxp3 expression in B6 Foxp3-GFP mouse CD4-positive T cells assessed as increase in iTregs at 100 nM after 3 days by flow cytometry; format: functional; method in brief: as §1
[8] = Solubility of the compound in water; format: physicochemical; settings: buffer
RAW264.7 [9] = experiment: Cytotoxicity against mouse RAW264.7 cells assessed as cell death at 1 uM after 48 hrs by MTT assay; format: cell-based; settings: raw264.7, 48 h
[10] = Solubility of the compound in DMSO; format: physicochemical
T-cell [11] = experiment: Induction of Foxp3 expression in B6 Foxp3-GFP mouse CD4-positive T cells at 100 nM after 3 days by flow cytometry in presence of 5 ng/ml TGF-beta (reference value: 37.15 %); format: functional; method in brief: as §1
T-cell [12] = experiment: Induction of Foxp3 expression in B6 Foxp3-GFP mouse CD4-positive T cells at 1 uM after 3 days by flow cytometry in presence of 5 ng/ml TGF-beta (reference value: 37.15 %); format: functional; method in brief: as §1
T-cell [13] = experiment: Induction of Foxp3 expression in B6 Foxp3-GFP mouse CD4-positive T cells at 1 nM after 3 days by flow cytometry in presence of 5 ng/ml TGF-beta (reference value: 37.15 %); format: functional; method in brief: as §1
T-cell [14] = experiment: Induction of Foxp3 expression in B6 Foxp3-GFP mouse CD4-positive T cells at 10 nM after 3 days by flow cytometry in presence of 5 ng/ml TGF-beta (reference value: 37.15 %); format: functional; method in brief: as §1
T-cell [15] = experiment: Induction of Foxp3 expression in B6 Foxp3-GFP mouse CD4-positive T cells at 1 nM after 3 days by flow cytometry in presence of 5 ng/ml TGF-beta; format: functional; method in brief: as §1

Compound: COc1cc2cc(C(=O)NCCCCCCO)c3cc(OC)c(OC)cc3c2cc1OC
- Activity (T-cell [1]): 7%
- IC50 (RAW264.7 [2]): 236 µM
- IC50 (RAW264.7 [3]): 305 µM
- IC50 [4]: 251 µM
- IC50 [5]: 317 µM

Compound: COc1cc2cc(CN3CCCCC3C(=O)O)c3cc(OC)c(OC)cc3c2cc1OC (centres undefined)
- Activity (T-cell [1]): 0.7%
- IC50 (RAW264.7 [2]): 354 µM
- IC50 (RAW264.7 [3]): 357 µM
- IC50 [4]: 292 µM
- IC50 [5]: 389 µM

Compound: COc1cc2c3c(c4cc(OC)c(OC)cc4c2cc1OC)CN1CCC[C@H]1C3 [(S)-TYLOPHORINE]
- inhibition at 0.1 µM (T-cell [6]): 44%

Compound: COc1cc2c3c(c4cc(OC)c(OC)cc4c2cc1OC)[C@H](O)[C@H]1CCCN1C3
- IC50 (RAW264.7 [2]): 0.817 µM
- Activity (T-cell [7]): 5%
- IC50 (RAW264.7 [3]): 1.16 µM
- IC50 [4]: 0.61 µM
- IC50 [5]: 0.965 µM

Compound: COC(=O)CCCCCNCc1cc2cc(OC)c(OC)cc2c2cc(OC)c(OC)cc12
- Activity (T-cell [1]): 47%
- IC50 (RAW264.7 [2]): 227 µM
- IC50 (RAW264.7 [3]): 515 µM
- IC50 [4]: 115 µM
- IC50 [5]: 213 µM

Compound: COc1cc2c3c(c4cc(OC)c(OC)cc4c2cc1OC)CN1CCCC1C3.Nc1ccc(S(=O)(=O)O)cc1 (centres undefined) [TYLOPHORINE P-AMINOBENZENESULFONIC ACID SALT]
- IC50 (RAW264.7 [2]): 0.248 µM
- IC50 (RAW264.7 [3]): 0.175 µM
- IC50 [4]: 0.215 µM
- IC50 [5]: 0.193 µM
- inhibition at 0.1 µM (T-cell [6]): 3%

Compound: COc1cc2cc(CN3CCC[C@H]3CO)c3cc(OC)c(OC)cc3c2cc1OC
- Activity (T-cell [1]): 0.2%
- IC50 (RAW264.7 [2]): 307 µM
- IC50 (RAW264.7 [3]): 422 µM
- IC50 [4]: 265 µM
- IC50 [5]: 304 µM

Compound: COc1cc2c3c(c4cc(OC)c(OC)cc4c2cc1OC)[C@@H](O)[C@@H]1CCCN1C3
- IC50 (RAW264.7 [2]): 0.35 µM
- Activity (T-cell [7]): 29%
- IC50 (RAW264.7 [3]): 1.06 µM
- IC50 [4]: 0.37 µM
- IC50 [5]: 1.29 µM

Compound: COc1cc2c3c(c4cc(OC)c(OC)cc4c2cc1OC)CN1CCCC1C3.I (centres undefined) [TYLOPHORINE HYDROIODIDE]
- inhibition (INH) (T-cell [6]): 12%

Compound: COc1cc2c3c(c4cc(OC)c(OC)cc4c2cc1OC)CN1CCCC1C3.O=C(O)c1ccccc1 (centres undefined) [TYLOPHORINE BENZOIC ACID SALT]
- inhibition (INH) (T-cell [6]): 1%

Compound: COc1cc2c3c(c4cc(OC)c(OC)cc4c2cc1OC)CN1CCCC1C3.O=C(O)c1ccccc1O (centres undefined) [TYLOPHORINE SALICYLIC ACID SALT]
- inhibition (INH) (T-cell [6]): 4%

Compound: COc1cc2c3c(c4cc(OC)c(OC)cc4c2cc1OC)[C@@H](O)[C@H]1CCCN1C3
- IC50 (RAW264.7 [2]): 0.238 µM
- Activity (T-cell [7]): 12%
- IC50 (RAW264.7 [3]): 0.242 µM
- IC50 [4]: 0.133 µM
- IC50 [5]: 0.783 µM

Compound: COc1cc2c3c(c4cc(OC)c(OC)cc4c2cc1OC)CN1CCCC1C3.O=C(O)c1cc(S(=O)(=O)O)ccc1O (centres undefined)
- IC50 (RAW264.7 [2]): 0.283 µM
- Activity (T-cell [7]): 29%
- IC50 (RAW264.7 [3]): 0.16 µM
- IC50 [4]: 0.21 µM
- IC50 [5]: 0.16 µM

Compound: COC(=O)[C@@H]1CCCN1C(=O)c1cc2cc(OC)c(OC)cc2c2cc(OC)c(OC)cc12
- Activity (T-cell [1]): 5%
- IC50 (RAW264.7 [2]): 217 µM
- IC50 (RAW264.7 [3]): 320 µM
- IC50 [4]: 211 µM
- IC50 [5]: 363 µM

Compound: COC(=O)CCCCCNC(=O)c1cc2cc(OC)c(OC)cc2c2cc(OC)c(OC)cc12
- Activity (T-cell [1]): 16%
- IC50 (RAW264.7 [2]): 241 µM
- IC50 (RAW264.7 [3]): 423 µM
- IC50 [4]: 156 µM
- IC50 [5]: 257 µM

Compound: CC1(C)C2CC[C@]1(S(=O)(=O)O)C(=O)C2.COc1cc2c3c(c4cc(OC)c(OC)cc4c2cc1OC)CN1CCCC1C3 (centres undefined)
- IC50 (RAW264.7 [2]): 0.027 µM
- IC50 (RAW264.7 [3]): 0.033 µM
- IC50 [4]: 0.03 µM
- IC50 [5]: 0.338 µM
- inhibition at 0.1 µM (T-cell [6]): 2%

Compound: COc1cc(/C=C/C(=O)O)ccc1O.COc1cc2c3c(c4cc(OC)c(OC)cc4c2cc1OC)CN1CCCC1C3 (centres undefined)
- IC50 (RAW264.7 [2]): 0.135 µM
- Activity (T-cell [7]): 0.8%
- IC50 (RAW264.7 [3]): 0.093 µM
- IC50 [4]: 0.213 µM
- IC50 [5]: 0.329 µM

Compound: COc1cc2c3c(c4cc(OC)c(OC)cc4c2cc1OC)CN1CCCC1C3 (racemic) [(+/-)-TYLOPHORINE]
- inhibition (INH) (T-cell [6]): 34%

Compound: COC(=O)[C@@H]1CCCN1Cc1cc2cc(OC)c(OC)cc2c2cc(OC)c(OC)cc12
- Activity (T-cell [1]): 19%
- IC50 (RAW264.7 [2]): 216 µM
- IC50 (RAW264.7 [3]): 469 µM
- IC50 [4]: 153 µM
- IC50 [5]: 275 µM

Compound: COC(=O)C1CCCCN1C(=O)c1cc2cc(OC)c(OC)cc2c2cc(OC)c(OC)cc12 (centres undefined)
- Activity (T-cell [1]): 7%
- IC50 (RAW264.7 [2]): 227 µM
- IC50 (RAW264.7 [3]): 116 µM
- IC50 [4]: 301 µM
- IC50 [5]: 329 µM

Compound: COc1cc2c3c(c4cc(OC)c(OC)cc4c2cc1OC)CN1CCCC1C3.O=C(O)CC(O)C(=O)O (centres undefined) [TYLOPHORINE 2-HYDROXYSUCCINIC ACID SALT]
- solubility [8]: soluble

Compound: COc1cc2c3c(c4cc(OC)c(OC)cc4c2cc1OC)[C@H](O)[C@@H]1CCCN1C3
- Activity (RAW264.7 [9]): Toxic
- IC50 (RAW264.7 [2]): 0.036 µM
- Activity (T-cell [7]): 39%
- IC50 (RAW264.7 [3]): 0.053 µM
- solubility [10]: soluble
- IC50 [4]: 0.02 µM
- IC50 [5]: 0.097 µM
- Activity (T-cell [11]): 40%

Compound: COc1cc2cc(CN3CCC(O)CC3)c3cc(OC)c(OC)cc3c2cc1OC
- Activity (T-cell [1]): 5%
- IC50 (RAW264.7 [2]): 231 µM
- IC50 (RAW264.7 [3]): 132 µM
- IC50 [4]: 265 µM
- IC50 [5]: 273 µM

Compound: COc1cc2c3c(c4cc(OC)c(OC)cc4c2cc1OC)CN1CCCC1C3.O=C(O)c1ccc(O)cc1 (centres undefined) [TYLOPHORINE P-HYDROXYBENZOIC ACID SALT]
- IC50 (RAW264.7 [2]): 0.511 µM
- IC50 (RAW264.7 [3]): 0.651 µM
- IC50 [4]: 0.76 µM
- IC50 [5]: 0.972 µM
- inhibition at 0.1 µM (T-cell [6]): 5%

Compound: COc1cc2cc(CN3CCCCC3CO)c3cc(OC)c(OC)cc3c2cc1OC (centres undefined)
- Activity (T-cell [12]): 73.94%
- Activity (T-cell [1]): 41%
- Activity (T-cell [13]): 40.42%
- IC50 (RAW264.7 [2]): 41 µM
- Activity (T-cell [14]): 41.25%
- IC50 (RAW264.7 [3]): 513 µM
- Activity (T-cell [15]): 100%
- IC50 [4]: 38 µM
- IC50 [5]: 92 µM
- Activity (T-cell [11]): 51.92%

Compound: COc1cc2cc(CN3CCC[C@H]3C(=O)O)c3cc(OC)c(OC)cc3c2cc1OC
- Activity (T-cell [1]): 2%
- IC50 (RAW264.7 [2]): 200 µM
- IC50 (RAW264.7 [3]): 418 µM
- IC50 [4]: 234 µM
- IC50 [5]: 231 µM
